In the library only some 2.3% were active in any assay of this set; here they are far more common.
TRPC4 PAM – allosteric potentiators of mouse TRPC4 channel. AID 2227. Q9QUQ5. actives 0.42% (n = 310,000). B-score at 10 µM. HEK293 TRPC4beta/mu-opioid, DAMGO EC20, Fluo-4 Ca2+ flux; hits give high values;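 active = B-score of calcium response area above 5 SD of library B-scores, with initial fluorescence ratio within 5 SD of library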
Target sequence (Q9QUQ5 whole entry, looked up): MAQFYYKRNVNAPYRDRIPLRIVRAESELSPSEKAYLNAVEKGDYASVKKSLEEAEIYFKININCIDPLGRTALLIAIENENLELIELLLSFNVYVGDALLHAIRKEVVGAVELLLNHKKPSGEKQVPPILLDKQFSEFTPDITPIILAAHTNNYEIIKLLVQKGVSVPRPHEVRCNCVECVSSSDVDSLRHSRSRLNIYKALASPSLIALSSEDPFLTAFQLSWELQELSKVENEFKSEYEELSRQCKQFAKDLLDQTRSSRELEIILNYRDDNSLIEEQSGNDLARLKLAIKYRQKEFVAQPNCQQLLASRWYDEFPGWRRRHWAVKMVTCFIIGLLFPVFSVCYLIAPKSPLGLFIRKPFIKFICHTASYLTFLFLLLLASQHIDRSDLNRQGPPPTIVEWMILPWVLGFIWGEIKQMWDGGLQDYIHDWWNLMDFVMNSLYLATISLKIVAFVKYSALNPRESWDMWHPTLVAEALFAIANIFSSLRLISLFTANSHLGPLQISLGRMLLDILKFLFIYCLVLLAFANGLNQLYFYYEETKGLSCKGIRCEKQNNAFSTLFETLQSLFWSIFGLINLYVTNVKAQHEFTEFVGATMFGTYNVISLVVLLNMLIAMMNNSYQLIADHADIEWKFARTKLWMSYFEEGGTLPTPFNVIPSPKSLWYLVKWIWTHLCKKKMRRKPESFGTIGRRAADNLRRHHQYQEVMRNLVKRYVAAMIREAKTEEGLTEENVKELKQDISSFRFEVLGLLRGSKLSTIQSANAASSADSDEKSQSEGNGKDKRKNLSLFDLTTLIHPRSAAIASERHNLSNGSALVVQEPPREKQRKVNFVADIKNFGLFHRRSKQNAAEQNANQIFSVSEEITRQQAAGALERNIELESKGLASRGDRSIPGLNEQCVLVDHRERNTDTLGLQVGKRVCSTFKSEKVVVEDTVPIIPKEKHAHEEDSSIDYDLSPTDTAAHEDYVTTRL
TRPC4 inh – blocks the mouse TRPC4 cation channel; Q9QUQ5; HEK293 TRPC4beta/mu-opioid, DAMGO-evoked Fluo4 calcium flux; hits give low values; B-score at 10 µM; actives 0.39% (n = 300,000); AID 2247;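 active = B-score over 3 SD under the library average, no early fluorescence shift, positive overall ratio signal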
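Assay system – HEK293 line stably carrying TRPC4beta and mu-opioid receptor · Doses – single dose · Detection – Fluo4 calcium-dye fluorescence, kinetic read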
TRPC4 agonist – activators of mouse TRPC4 channel; Q9QUQ5; HEK293 TRPC4beta/mu-opioid, Fluo4 calcium fluorescence; hits give high values; B-score at 10 µM; actives 0.49% (n = 310,000); AID 2237;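 active = B-score above 5 SD of library B-scores, and initial fluorescence ratio not above library mean plus 5 SD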;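 note: positive B-score marks a calcium rise read as TRPC4 activation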
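system = HEK293 cells stably co-expressing mouse TRPC4beta and mu-opioid receptor | schedule = Fluo4 dye loading 45 min at room temperature, 110 s recording | measure = B-scored integrated calcium fluorescence ratio | signal = Fluo4 calcium-sensitive dye fluorescence, kinetic, 1 Hz baseline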
TRPC6 act – activators of mouse TRPC6 channel; AID 2550; B-score at 10 µM; HEK293-TRPC6 membrane potential dye fluorescence; hits give high values; Q61143; actives 0.13% (n = 310,000);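 active = B-score of the integrated fluorescence ratio above library mean plus 3 SD, and starting fluorescence ratio within library mean plus 5 SD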;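 note: higher score means more depolarization so channel activation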
TRPC6 inhibitor – mouse TRPC6 channel inhibition; B-score at 10 µM; Q61143; actives 1.1% (n = 310,000); HEK293-TRPC6, membrane potential dye, ACh-evoked depolarization; hits give low values;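 active = B-score under library mean minus 3 SD, initial fluorescence not abnormally high, positive integrated signal ratio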;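 note: B-score derived from integrated fluorescence ratio over the kinetic read; more negative B-score means stronger inhibition of depolarization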
TRPC4 spec 2 – mouse TRPC4 off-target activity of TRPC6 inhibitors, second screen; shares compounds with TRPC6 inhibitor; HEK293 TRPC4/MOR, membrane potential dye fluorescence; channel activated by saturating DAMGO dose; inhibition, % at 10 µM; actives 42% (n = 920); AID 2776;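 active = compounds whose fluorescence signal differed from control wells by over 3 SD, either direction, in both duplicate plates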
TRPC4 spec – selectivity of TRPC6 inhibitors: effect on mouse TRPC4. shares compounds with TRPC6 inhibitor. HEK293 TRPC4/mu-opioid, membrane potential fluorescence. activity change, negative = inhibition, % at 10 µM. actives 61% (n = 920). AID 2777;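 active = rise or fall in signal beyond 3 SD of buffer-only wells in both replicate plates, either sign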;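 note: integrated kinetic ratio of fluorescence range over baseline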
HEK293 MPD ctr 2-1 – parental HEK293 nonspecific activity of TRPC6 inhibitors, second screen | signal change vs control, % at 10 µM | shares compounds with TRPC6 inhibitor | parental HEK293 membrane potential dye fluorescence; maximal acetylcholine challenge after compound addition | actives 31% (n = 920) | AID 2779;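 active = membrane potential signal moving either way by over 3 SD of the maximum-effect control, in both duplicate plates, meaning non-specific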
HEK293 MPD ctr-1 – counter-screen for TRPC6 inhibitors: effect in parental HEK293 cells; shares compounds with TRPC6 inhibitor; parental HEK293 membrane potential dye fluorescence; membrane potential signal change, % at 10 µM; actives 60% (n = 920);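 active = membrane potential signal shifting up or down by more than 3 SD of buffer-only wells, on both duplicate plates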
HEK293 MPD ctr-2 – counter-screen for TRPC6 modulators: effect in parental HEK293 cells | shares compounds with TRPC6 inhibitor | membrane potential dye fluorescence | membrane potential signal change, % at 10 µM | actives 51% (n = 2,400) | AID 488924;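 active = membrane potential signal moves up or down beyond 5 SD from buffer-only wells, on both duplicate plates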
HEK293 MPD ctr 2-2 – second check of TRPC6 modulator effects in parental HEK293 cells | actives 14% (n = 2,400) | shares compounds with TRPC6 inhibitor | membrane potential dye fluorescence; after compound, maximal acetylcholine stimulation | AID 488926 | inhibition, % at 10 µM;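 active = membrane potential signal drops by more than 5 SD from the mean control signal, in both duplicate plates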
TRPC4/MOR mod – selectivity of TRPC6 modulators against mouse TRPC4; shares compounds with TRPC6 inhibitor; HEK293 TRPC4/mu-opioid, membrane potential fluorescence; percent change from control (negative = decrease, positive = increase), % at 10 µM; actives 69% (n = 2,400);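 active = membrane potential signal moved up or down beyond 5 SD of buffer control wells, in both duplicate plates, actives on both sides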
TRPC4 ctr inh 2 – mouse TRPC4 off-target activity of TRPC6 modulators, second screen; shares compounds with TRPC6 inhibitor; HEK293 TRPC4/mu-opioid, membrane potential dye fluorescence; stimulated with maximal-effect DAMGO; inhibition, % at 10 µM; actives 55% (n = 2,400);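 active = drop in membrane potential signal beyond 5 SD of the control wells in both duplicate plates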;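 note: TRPC4 counter screen for TRPC6 hits run under conditions tuned for TRPC6 not TRPC4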
TRPC6 block conf – mouse TRPC6 inhibitor confirmation; inhibition, % at 10 µM; AID 488960; shares compounds with TRPC6 inhibitor; actives 43% (n = 3,300); HEK293-TRPC6, membrane potential dye, ACh-evoked depolarization;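 active = fluorescence ratio falls more than 5 SD below the full-stimulation control mean, in both duplicate runs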;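 note: integrated fluorescence ratio of peak minus minimum over baseline after agonist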
TRPC6 act conf – mouse TRPC6 activator confirmation; shares compounds with TRPC6 inhibitor; HEK293-TRPC6 membrane potential dye fluorescence, FDSS; activation, % at 10 µM; actives 11% (n = 2,800); AID 488961;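 active = ratio signal rise beyond 5 SD above unstimulated control wells' mean, seen in both duplicate runs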
A number is an active result; n = inactive; x = no result shown.

SMILES | TRPC4 PAM | TRPC4 inh | TRPC4 agonist | TRPC6 act | TRPC6 inhibitor | HEK293 MPD ctr-2 | HEK293 MPD ctr 2-2 | TRPC4/MOR mod | TRPC4 ctr inh 2 | TRPC6 block conf | TRPC6 act conf | others
COc1ccc(-n2c(O)c(/C=N/NS(=O)(=O)c3ccc(C)cc3)c3ccccc3c2=O)cc1OC | n | n | n | 29 | n | 242% | n | 11% | n | n | 96%
COc1cc(C(=O)Nc2cccc(NC(=O)c3cccs3)c2)cc(OC)c1OC | n | n | n | n | n | x | x | x | x | x | x
CCn1c2c(c(=N)c3ccccc31)CCC2 | n | n | n | n | -11 | x | x | x | x | 72% | n | TRPC4 spec 2=68%;TRPC4 spec=-34%;HEK293 MPD ctr 2-1=-12%;HEK293 MPD ctr-1=-593%
CC(C)n1c(=NC(=O)c2ccco2)c(C#N)cc2c(=O)n3ccccc3cc21 | n | n | n | n | -6.12 | -86.5% | n | -24.5% | n | n | n
O=C(Nc1cccc(CNCCc2c[nH]c3ccccc23)c1)c1ccccc1Cl | n | n | n | n | -6.5 | n | n | -15% | 80% | 55% | n
CCCCC(O)(CCN1CCOCC1)c1ccc(Cl)cc1 (stereo not given) | n | n | n | n | -8.9 | x | x | x | x | 65% | n | TRPC4 spec 2=n;TRPC4 spec=8.8%;HEK293 MPD ctr 2-1=30%;HEK293 MPD ctr-1=5.8%
Cc1ccccc1S(=O)c1ccccc1C(=O)O (stereo not given) | n | n | n | n | n | x | x | x | x | x | x
O=C(COC(=O)C12CC3CC(CC(C3)C1)C2)Nc1nccs1 | n | n | n | n | n | x | x | x | x | x | x
CCN(CC)CCn1c2ccccc2c2cnc(N=CN(C)C)c(C#N)c21 | n | n | n | n | -7.2 | x | x | x | x | n | n | TRPC4 spec 2=50%;TRPC4 spec=-20%;HEK293 MPD ctr 2-1=n;HEK293 MPD ctr-1=-166%
CCc1cc(C(=O)N(Cc2ccccc2)c2c(N)n(CCOC)c(=O)[nH]c2=O)sc1C | n | n | n | n | n | x | x | x | x | x | x
O=C(c1ccncc1)N1CCN(C(=O)c2cccs2)CC1 | n | n | n | n | n | x | x | x | x | x | x
COCc1[nH]nc2c1C(c1c(F)cccc1Cl)C(C#N)=C(N)O2 (stereo not given) | n | n | n | n | -5.59 | n | n | n | n | n | n
O=C(Nc1nnc(-c2ccccc2Cl)o1)c1ccc(S(=O)(=O)N2CCCCCC2)cc1 | n | n | 71 | n | -6.3 | n | n | -10% | n | n | n
CCOC(=O)c1c(S(=O)(=O)NCc2ccc(C)o2)c(C)n(C)c1C | n | n | n | n | n | x | x | x | x | x | x
Cc1nn(-c2ccc([N+](=O)[O-])cc2)c2c1C(c1ccc(OC(F)F)cc1)N1C(=N2)C(=O)Nc2ccccc21 (stereo not given) | n | n | n | n | n | x | x | x | x | x | x

Screening data from PubChem.
